In ChEMBL document CHEMBL4725333, “Carbazole-based fluorescent probes for G-quadruplex DNA targeting with superior selectivity and low cytotoxicity” (Bioorg Med Chem, 2020):
The source made the active and inactive calls. No cut-off for these calls is given here.

Legend:
Quadruplex DNA [1] = assay: Binding affinity to human c-myc G-quadruplex DNA assessed as increase in fluorescence in presence of c-myc at 1 uM by fluorescence titration analysis; type: nucleic-acid assay
Summary of the method: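 Probe at 1 µM in 10 mM Tris-HCl, 60 mM KCl, pH 7.4, titrated stepwise with c-myc G-quadruplex DNA (0–3 µM). Emission monitored near 545–547 nm, and F/F₀ of integral fluorescence fitted to an independent-site model. Linear range 0–0.8 µM DNA; detection limit from LOD = 3σ/k.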

Quadruplex DNA [2] = assay: Binding affinity to human c-myc G-quadruplex DNA in Tris Hcl buffer assessed as fluorescence lifetime of compound at 400 nm at pH 7.4 by fluorescence emission analysis (Rvb (absence of c-myc G-quadruplex DNA ) = 0.513 ns); type: nucleic-acid assay
Quadruplex DNA [3] = assay: Binding affinity to human c-myc G-quadruplex DNA uM by circular dichroism spectroscopy; type: nucleic-acid assay
Summary of the method: (§1)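 CD titration of c-myc G-quadruplex DNA (5 µM) with 0–2 equivalents of probe, in 10 mM Tris-HCl, 60 mM KCl, pH 7.4.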

Quadruplex DNA [4] = assay: Effect on topology of human c-myc G-quadruplex DNA assessed as change in conformation at 245 nm at DNA to compound ratio of 1:1 by circular dichroism spectroscopy; type: nucleic-acid assay; summary of the method: as §1
Quadruplex DNA [5] = assay: Induction of stabilization of human c-myc G-quadruplex assessed inhibition of Taq polymerase mediated DNA polymerization at high concentration upto 20 uM by PCR-stop assay; type: nucleic-acid assay; details: dose microM <=20
Summary of the method: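 PCR-stop assay. Probe (0–20 µM) was added to 1x PCR buffer containing 10 pmol c-myc template, 10 pmol c-myc rev primer, 0.2 mM dNTPs and 1.5 units Taq polymerase. Products were resolved on 15% non-denaturing polyacrylamide gels in 1× TBE. A mutant c-myc oligomer unable to fold served as control.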

[6] = Cytotoxicity against human HCCC9810 cells assessed as reduction in cell viability incubated for 72 hr by CCK8 assay; type: cell-based; details: HCCC9810, 72 h
Summary of the method: (§2)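 HCCC-9810, RBE and 293T cells exposed to probe at 0–100 µM for 72 h. Viable cells quantified by CCK-8 assay.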

[7] = Cytotoxicity against human RBE cells assessed as reduction in cell viability incubated for 72 hr by CCK8 assay; type: cell-based; summary of the method: as §2
HEK-293T = assay: Cytotoxicity against human 293T cells assessed as reduction in cell viability incubated for 72 hr by CCK8 assay; type: cell-based; summary of the method: as §2
Quadruplex DNA [8] = assay: Competitive binding affinity to human c-myc G-quadruplex DNA assessed as increase in fluorescence in presence of ssDNA and dsDNA at 1 uM by fluorescence titration analysis; type: nucleic-acid assay
Summary of the method: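 Competition titration: probe at 1 µM with 20 µM ds26 duplex DNA, then stepwise addition of c-myc G-quadruplex DNA, in 10 mM Tris-HCl, 60 mM KCl, pH 7.4. Read-out was fluorescence emission.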

Quadruplex DNA [9] = assay: Binding affinity to human c-myc G-quadruplex DNA assessed as increase in fluorescence in presence of BSA/HSA at 1 uM by fluorescence titration analysis; type: nucleic-acid assay
Summary of the method: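 Probe fluorescence followed with increasing BSA or HSA as interfering proteins, in the same Tris-HCl/KCl pH 7.4 titration system.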

Quadruplex DNA [10] = assay: Inhibition of hemin binding to human c-myc G4 quadruplex DNA by measuring peroxidase activity within 30 at 415 nm by G4/hemin peroxidase inhibition assay; type: nucleic-acid assay
Summary of the method: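 G4/hemin peroxidase assay in 10 mM Tris-HCl, 60 mM KCl, pH 7.4, with c-myc 0.4 µM, hemin 0.8 µM, ABTS²⁻ 0.18 mM and H₂O₂ 0.06 mM, across varied probe concentrations. Oxidized ABTS product followed by absorbance at 415 nm over 30 min.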

Quadruplex DNA [11] = assay: Binding affinity to human c-myc G-quadruplex DNA with TTGA GGG T GGG TA GGG T GGG TAAA flanking loops assessed as relative fluorescence intensity at 1 uM measured at pH 7.4 by fluorescent titration; type: nucleic-acid assay
Quadruplex DNA [12] = assay: Binding affinity to human c-myc G-quadruplex DNA with TTG AATGGG TGGGT AGGGT GGGT AAA flanking loops assessed as relative fluorescence intensity at 1 uM measured at pH 7.4 by fluorescent titration; type: nucleic-acid assay
Quadruplex DNA [13] = assay: Binding affinity to human c-myc G-quadruplex DNA with TTG AGGG TAAGGGT AGGGT GGGT AAA flanking loops assessed as relative fluorescence intensity at 1 uM measured at pH 7.4 by fluorescent titration; type: nucleic-acid assay
Quadruplex DNA [14] = assay: Binding affinity to human c-myc G-quadruplex DNA with TTG AGGG TGGGT AATGGGT GGGT AAA flanking loops assessed as relative fluorescence intensity at 1 uM measured at pH 7.4 by fluorescent titration; type: nucleic-acid assay
Quadruplex DNA [15] = assay: Binding affinity to human c-myc G-quadruplex DNA with TTG AGGG TGGGT AGGGT ATGGGT AAA flanking loops assessed as relative fluorescence intensity at 1 uM measured at pH 7.4 by fluorescent titration; type: nucleic-acid assay
Quadruplex DNA [16] = assay: Binding affinity to human c-myc G-quadruplex DNA with TTG AGGG TGGGT AGGGT GGGT AAATA flanking loops assessed as relative fluorescence intensity at 1 uM measured at pH 7.4 by fluorescent titration; type: nucleic-acid assay
Quadruplex DNA [17] = assay: Binding affinity to human c-myc G-quadruplex DNA with AGGG TGGGT AGGGT GGGT AAA flanking loops assessed as relative fluorescence intensity at 1 uM measured at pH 7.4 by fluorescent titration; type: nucleic-acid assay
Quadruplex DNA [18] = assay: Binding affinity to human c-myc G-quadruplex DNA with TTG AGGG TGGGT AGGGT GGGT flanking loops assessed as relative fluorescence intensity at 1 uM measured at pH 7.4 by fluorescent titration; type: nucleic-acid assay
Quadruplex DNA [19] = assay: Binding affinity to human c-myc G-quadruplex DNA with 4-aminopurine substitution assessed as fluorescence intensity; type: nucleic-acid assay
Summary of the method: (§3)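 2-aminopurine-labelled c-myc G-quadruplex DNA held at 2 µM in 10 mM Tris-HCl, pH 7.4, 60 mM KCl. Probe or hemin added gradually, and 2-Ap fluorescence intensity monitored.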

Quadruplex DNA [20] = assay: Binding affinity to human c-myc G-quadruplex DNA with 13-aminopurine substitution assessed as fluorescence intensity; type: nucleic-acid assay; summary of the method: as §3
Quadruplex DNA [21] = assay: Binding affinity to human c-myc G-quadruplex DNA with 22-aminopurine substitution assessed as fluorescence intensity; type: nucleic-acid assay; summary of the method: as §3
Quadruplex DNA [22] = assay: Binding affinity to human c-myc G-quadruplex DNA with 4-aminopurine substitution assessed as fluorescence intensity in presence of hemin; type: nucleic-acid assay; summary of the method: as §3
Quadruplex DNA [23] = assay: Binding affinity to human c-myc G-quadruplex DNA with 13-aminopurine substitution assessed as fluorescence intensity in presence of hemin; type: nucleic-acid assay; summary of the method: as §3
Quadruplex DNA [24] = assay: Binding affinity to human c-myc G-quadruplex DNA with 22-aminopurine substitution assessed as fluorescence intensity in presence of hemin; type: nucleic-acid assay; summary of the method: as §3
Quadruplex DNA [25] = assay: Binding affinity to human c-myc G-quadruplex DNA assessed as displacement of fluorescent labelled compound by measuring decrease in emission in presence of hemin by FID assay; type: nucleic-acid assay
Quadruplex DNA [26] = assay: Binding affinity to G-quadruplex DNA in human HCCC9810 cells increase in fluorescence intensity at 20 uM by confocal fluorescence microscopy; type: cell-based
Summary of the method: (§4)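 Live HCCC-9810 cells stained 0.5 h with probe at 20 µM together with DAPI (5 mg/mL) as nuclear counterstain. Imaged by confocal fluorescence microscopy. Intracellular location is assigned from co-staining with DAPI, and uptake is judged from fluorescence intensity within the cells.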

Quadruplex DNA [27] = assay: Binding affinity to G-quadruplex DNA in human HCCC9810 cells increase in fluorescence intensity in cytoplasm at 20 uM by confocal fluorescence microscopy; type: cell-based; summary of the method: as §4
Quadruplex DNA [28] = assay: Effect on topology of human c-myc G-quadruplex DNA assessed as change in conformation at 265 nm by circular dichroism spectroscopy
Quadruplex DNA [29] = assay: Binding affinity to human c-myc G-quadruplex DNA in Tris Hcl buffer assessed as increase in fluorescence intensity at 545 nm at 0 to 0.8 uM measured at pH 7.4 by fluorescence emission analysis; details: dose microM 0-0.8

In the case of COCCOCCOCCn1c2ccccc2c2cc(/C=C/c3cccc[n+]3C)ccc21.[I-], the Activity (Quadruplex DNA [1]) is reported as “Active”, the Time (Quadruplex DNA [2]) is reported as 3.87 nanoseconds and the Activity (Quadruplex DNA [3]) is reported as “Active”. The Activity (Quadruplex DNA [4]) was “inactive”, the Activity (Quadruplex DNA [5]) was “Active” and the IC50 [6] was over 40 µM. The IC50 [7] was over 40 µM, the IC50 (HEK-293T) was 40 µM and the Activity (Quadruplex DNA [8]) was “Active”. For the same compound, the Activity (Quadruplex DNA [9]) was “Active”, the Activity (Quadruplex DNA [10]) was “inactive” and the Flu intensity (Quadruplex DNA [11]) was 695. For the same compound, the Flu intensity (Quadruplex DNA [12]) was 702, the Flu intensity (Quadruplex DNA [13]) was 910 and the Flu intensity (Quadruplex DNA [14]) was 632. The Flu intensity (Quadruplex DNA [15]) was 570, the Flu intensity (Quadruplex DNA [16]) was 852 and the Flu intensity (Quadruplex DNA [17]) was 846. The Flu intensity (Quadruplex DNA [18]) was 861, the Activity (Quadruplex DNA [19]) was “Active” and the Activity (Quadruplex DNA [20]) was “Active”. The Activity (Quadruplex DNA [21]) was “Active”, the Activity (Quadruplex DNA [22]) was “inactive” and the Activity (Quadruplex DNA [23]) was “inactive”. The Activity (Quadruplex DNA [24]) was “inactive”, the Activity (Quadruplex DNA [25]) was “inactive” and the Activity (Quadruplex DNA [26]) was “Active”. The Activity (Quadruplex DNA [27]) was “Active”, the Activity (Quadruplex DNA [28]) was “inactive” and the Activity (Quadruplex DNA [29]) was “Active”.
